Reference: ChEMBL document CHEMBL4402584, “Lead Optimization of Phthalazinone Phosphodiesterase Inhibitors as Novel Antitrypanosomal Compounds” (J Med Chem, 2020)

Columns and labels:
[1] = target: T1, Class 1 phosphodiesterase PDEB1 (Trypanosoma brucei, UniProt Q8WQX9); test: Inhibition of Trypanosoma brucei PDEB1 (565 to 918 residues) expressed in Escherichia coli BL21 (DE3) using cAMP as substrate by PDELight HTS cAMP phosphodiesterase Kit based
T1 sequence (Q8WQX9 whole entry): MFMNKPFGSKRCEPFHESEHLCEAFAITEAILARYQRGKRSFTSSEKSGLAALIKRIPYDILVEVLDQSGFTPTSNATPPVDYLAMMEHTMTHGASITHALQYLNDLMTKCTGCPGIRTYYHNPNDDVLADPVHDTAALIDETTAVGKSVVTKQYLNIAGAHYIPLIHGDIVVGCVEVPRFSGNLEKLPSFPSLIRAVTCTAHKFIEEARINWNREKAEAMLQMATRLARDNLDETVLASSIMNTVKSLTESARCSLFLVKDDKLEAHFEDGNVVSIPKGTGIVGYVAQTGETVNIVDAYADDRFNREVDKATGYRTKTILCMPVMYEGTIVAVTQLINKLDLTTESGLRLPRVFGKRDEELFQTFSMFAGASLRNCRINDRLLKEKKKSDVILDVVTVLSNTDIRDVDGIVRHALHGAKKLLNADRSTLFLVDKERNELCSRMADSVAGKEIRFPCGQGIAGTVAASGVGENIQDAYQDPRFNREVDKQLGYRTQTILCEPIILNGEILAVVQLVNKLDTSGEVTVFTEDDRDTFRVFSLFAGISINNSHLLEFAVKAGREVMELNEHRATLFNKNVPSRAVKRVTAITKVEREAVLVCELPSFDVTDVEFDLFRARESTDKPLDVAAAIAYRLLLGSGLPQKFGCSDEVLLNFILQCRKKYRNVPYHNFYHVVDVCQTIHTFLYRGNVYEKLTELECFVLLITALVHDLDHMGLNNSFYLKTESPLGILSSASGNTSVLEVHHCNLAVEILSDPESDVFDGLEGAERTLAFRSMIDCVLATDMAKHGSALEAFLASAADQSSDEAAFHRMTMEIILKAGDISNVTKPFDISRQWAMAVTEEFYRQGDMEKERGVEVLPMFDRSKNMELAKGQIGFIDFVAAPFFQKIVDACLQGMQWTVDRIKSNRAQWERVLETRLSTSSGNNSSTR
In short: (§1)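 Recombinant catalytic domains, His-tag purified, then ion exchange and size exclusion, were tested with the PDELight HTS cAMP kit in stimulation buffer (50 mM Hepes, 100 mM NaCl, 10 mM MgCl2, 0.5 mM EDTA, 0.05 mg/ml BSA, pH 7.5). Dose-response curves gave Ki, expressed as pKi = −log10(Ki ÷ 1000000).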

Trypanosoma brucei = test: Antitrypanosomal activity against Trypanosoma brucei Squib 427 assessed as reduction in parasite growth incubated for 72 hrs by resazurin dye based fluorimetric analysis; format: functional, organism-based; conditions: Squib 427, 72 h
[2] = Cytotoxicity against human MRC5 SV2 cells assessed as reduction in cell viability incubated for 72 hrs by resazurin dye based fluorimetric assay; conditions: MRC-5 SV2, 72 h
In short: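 MRC-5 SV2 fibroblasts grown in Earl's MEM with 5% FBSi, L-glutamine and bicarbonate; 1×10^4 cells/well treated 72 h at 37 °C, 5% CO2; resazurin viability read fluorimetrically (ex 550, em 590 nm). Five 4-fold dilutions from a 64 µM top concentration; IC50 derived from % viability reduction vs untreated wells; tamoxifen as reference.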

[3] = target: 3',5'-cyclic-AMP phosphodiesterase 4D (Homo sapiens, UniProt Q08499); test: Inhibition of human PDE4D2 expressed in Escherichia coli BL21 (DE3) using cAMP as substrate by PDELight HTS cAMP phosphodiesterase Kit based; in short: as §1
Sequence of 3',5'-cyclic-AMP phosphodiesterase 4D (Q08499 whole entry): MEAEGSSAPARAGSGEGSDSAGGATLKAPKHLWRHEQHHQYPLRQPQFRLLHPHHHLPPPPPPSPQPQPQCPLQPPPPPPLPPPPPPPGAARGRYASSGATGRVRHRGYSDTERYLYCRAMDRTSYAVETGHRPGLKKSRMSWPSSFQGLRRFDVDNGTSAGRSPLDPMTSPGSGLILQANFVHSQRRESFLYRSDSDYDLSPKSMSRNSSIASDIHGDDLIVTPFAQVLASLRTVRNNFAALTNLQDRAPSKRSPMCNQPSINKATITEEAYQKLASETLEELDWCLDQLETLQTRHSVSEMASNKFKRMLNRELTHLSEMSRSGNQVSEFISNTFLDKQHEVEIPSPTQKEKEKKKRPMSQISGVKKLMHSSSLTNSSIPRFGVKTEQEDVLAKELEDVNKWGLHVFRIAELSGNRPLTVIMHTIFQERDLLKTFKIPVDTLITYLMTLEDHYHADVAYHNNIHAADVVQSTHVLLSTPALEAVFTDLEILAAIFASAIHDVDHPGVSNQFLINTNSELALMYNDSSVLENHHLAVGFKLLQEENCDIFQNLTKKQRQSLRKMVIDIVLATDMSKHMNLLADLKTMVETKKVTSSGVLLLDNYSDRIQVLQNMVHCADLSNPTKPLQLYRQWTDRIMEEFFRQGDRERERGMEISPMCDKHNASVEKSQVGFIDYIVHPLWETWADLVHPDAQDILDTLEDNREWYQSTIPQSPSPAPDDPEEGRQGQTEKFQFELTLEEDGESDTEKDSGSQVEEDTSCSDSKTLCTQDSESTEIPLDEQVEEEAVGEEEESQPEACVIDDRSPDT

[4] = Metabolic stability in mouse microsomes assessed as compound remaining at 5 uM incubated for 30 mins by UPLC-MS/MS analysis; format: ADME, Microsome; conditions: 0.5 h, 5 µM
In short: (§2)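 Compound at 5 µM incubated with 0.5 mg/mL male liver microsomes in potassium phosphate buffer, started with 1 mM NADPH (CYP phase I). Aliquots quenched in cold acetonitrile containing tolbutamide, centrifuged at 4 °C, supernatant analysed by LC-MS. Results given as % parent remaining relative to time 0; mean of at least two experiments; diclofenac as control.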

[5] = Metabolic stability in human microsomes assessed as compound remaining at 5 uM incubated for 30 mins by UPLC-MS/MS analysis; format: ADME, Microsome; conditions: 0.5 h, 5 µM; in short: as §2

Row | Compound | Ki [1] | IC50 (Trypanosoma brucei) | IC50 [2] | Ki [3] | Stability [4] | Stability [5]
1 | O=C1[C@@H]2CC=CC[C@@H]2C(c2ccc(OC(F)F)c(O)c2)=NN1C1CCN(c2ncnc3ccsc23)CC1 | > 1660 nM | 3.39 µM | 64.6 µM | – | – | –
2 | COc1ccc(C2=NN(C3CCN(c4ncc5sccc5n4)CC3)C(=O)[C@@H]3CC=CC[C@H]23)cc1OC | 692 nM | 2.29 µM | 64.6 µM | 2.57 nM | – | –
3 | COc1ccc(C2=NN(C3CCN(c4ncnc5ccsc45)CC3)C(=O)[C@@H]3CC=CC[C@H]23)cc1OC | 66.1 nM | 0.372 µM | 7.24 µM | 0.234 nM | – | –
4 | CC1(C)CC(=O)N(CC(=O)N2CCC(N3N=C(c4ccc(F)c(F)c4)[C@H]4CCCC[C@H]4C3=O)CC2)C(=O)C1 | > 22400 nM | 45.7 µM | 42.7 µM | – | – | –
5 | COc1ccc(C2=NN(C3CCN(c4nc(N)nc5ccccc45)CC3)C(=O)[C@@H]3CC=CC[C@H]23)cc1OC | 24.5 nM | 0.813 µM | 7.76 µM | 0.155 nM | – | –
6 | COc1ccc(C2=NN(C3CCN(c4nccc(N)n4)CC3)C(=O)[C@@H]3CC=CC[C@H]23)cc1OC | 110 nM | 1.86 µM | 17.4 µM | 0.316 nM | – | –
7 | O=C(CN1C(=O)CC2(CCCCC2)CC1=O)N1CCC(N2N=C(c3ccc(OC(F)F)c(OC(F)F)c3)[C@H]3CC=CC[C@H]3C2=O)CC1 | 776 nM | 7.59 µM | 64.6 µM | 1.62 nM | – | –
8 | O=C1[C@@H]2CC=CC[C@@H]2C(c2ccc(O)c(O)c2)=NN1C1CCN(c2ncnc3ccsc23)CC1 | 891 nM | 5.13 µM | 25.1 µM | 63.1 nM | – | –
9 | COc1ccc(C2=NN(C3CCN(c4nc(N)nc5sccc45)CC3)C(=O)[C@@H]3CC=CC[C@H]23)cc1Cl | 832 nM | 2 µM | 64.6 µM | 30.2 nM | – | –
10 | COc1ccc(C2=NN(C3CCN(c4nc(N)nc5[nH]cnc45)CC3)C(=O)[C@@H]3CC=CC[C@H]23)cc1OC | 105 nM | 1.7 µM | 17.8 µM | 0.871 nM | – | –
11 | O=C1[C@@H]2CC=CC[C@@H]2C(c2ccc(OC(F)F)c(OC(F)F)c2)=NN1C1CCN(c2ncnc3ccsc23)CC1 | > 2140 nM | 6.76 µM | 64.6 µM | – | Stable | Stable
12 | O=C1[C@@H]2CC=CC[C@@H]2C(c2ccc(F)c(F)c2)=NN1C1CCN(c2ncnc3ccsc23)CC1 | > 5620 nM | 13.2 µM | 38 µM | – | Stable | Stable
13 | COc1ccc(C2=NN(C3CCN(c4ncnc5ccsc45)CC3)C(=O)C2(C)C)cc1OC | > 2040 nM | 32.4 µM | 25.1 µM | – | – | –
14 | CC1(C)CC(=O)N(CC(=O)N2CCC(N3N=C(c4ccc(F)c(F)c4)[C@H]4CC=CC[C@H]4C3=O)CC2)C(=O)C1 (relative stereo) | > 9770 nM | 47.9 µM | 30.9 µM | – | – | –
15 | COc1ccc(C2=NN(C3CCN(c4ncnc5ccccc45)CC3)C(=O)[C@@H]3CC=CC[C@H]23)cc1OC | 646 nM | 0.263 µM | 3.02 µM | 0.224 nM | – | –
16 | CC1(C)CC(=O)N(CC(=O)N2CCC(N3N=C(c4ccc(F)cc4)[C@H]4CC=CC[C@H]4C3=O)CC2)C(=O)C1 (relative stereo) | 77.6 nM | 64.6 µM | 29.5 µM | 0.12 nM | – | –
17 | COc1ccc(C2=NN(C3CCN(c4ncc5ccccc5n4)CC3)C(=O)[C@@H]3CC=CC[C@H]23)cc1OC | 646 nM | 1.7 µM | 64.6 µM | 0.589 nM | – | –
18 | COc1ccc(C2=NN(C3CCN(c4nc(N)nc5sccc45)CC3)C(=O)[C@@H]3CC=CC[C@H]23)cc1OC | 42.7 nM | 0.468 µM | 64.6 µM | 0.355 nM | – | –

Row | Compound | Ki [1] | IC50 (Trypanosoma brucei) | IC50 [2] | Ki [3] | Stability [4] | Stability [5]
19 | COc1ccc(C2=NN(C3CN(c4ncnc5ccsc45)C3)C(=O)[C@@H]3CC=CC[C@H]23)cc1OC | 288 nM | 15.1 µM | 64.6 µM | 0.562 nM | – | –
20 | COc1ccc(-c2nn(C3CCN(c4nc(N)nc5sccc45)CC3)c(=O)n3ccnc23)cc1OC | > 18200 nM | 64.6 µM | 64.6 µM | – | – | –
21 | O=C(CN1C(=O)CC2(CCCC2)CC1=O)N1CCC(N2N=C(c3ccc(F)cc3)[C@H]3CC=CC[C@H]3C2=O)CC1 (relative stereo) | > 16600 nM | 32.4 µM | 40.7 µM | – | – | –
22 | COc1ccc(-c2nn(C3CCNCC3)c(=O)n3ccnc23)cc1OC | > 31600 nM | 32.4 µM | 64.6 µM | – | – | –
23 | O=C(CN1C(=O)CC2(CCCCC2)CC1=O)N1CCC(N2N=C(c3ccc(F)cc3)[C@H]3CC=CC[C@H]3C2=O)CC1 (relative stereo) | > 9550 nM | 10.2 µM | 64.6 µM | – | – | –
24 | COc1ccc(C2=NN(C3CCN(c4nc(N)nc5sccc45)CC3)C(=O)[C@@H]3CCCC[C@H]23)cc1OC | 93.3 nM | 0.955 µM | 28.8 µM | 0.661 nM | – | –
25 | COc1ccc(C2=NN(C3CN(C(=O)CN4C(=O)CC(C)(C)CC4=O)C3)C(=O)[C@@H]3CC=CC[C@H]23)cc1OC | 102 nM | 1.82 µM | 64.6 µM | 0.389 nM | – | –
26 | COc1ccc(C2=NN(C3CCN(c4nc(N)c5ccccc5n4)CC3)C(=O)[C@@H]3CC=CC[C@H]23)cc1OC | 646 nM | 0.871 µM | 7.41 µM | 2.45 nM | – | –
27 | COc1ccc(C2=NN(C3CN(C(=O)CN4C(=O)CC5(CCCC5)CC4=O)C3)C(=O)[C@@H]3CC=CC[C@H]23)cc1OC | 170 nM | 2.51 µM | 64.6 µM | 0.676 nM | – | –
28 | COc1ccc(C2=NN(C3CCN(c4ccnc(N)n4)CC3)C(=O)[C@@H]3CC=CC[C@H]23)cc1OC | 257 nM | 3.63 µM | 3.89 µM | 0.513 nM | – | –
29 | COc1ccc(C2=NN(C3CN(c4nc(N)nc5sccc45)C3)C(=O)[C@@H]3CC=CC[C@H]23)cc1OC | 275 nM | 7.76 µM | 64.6 µM | 1.17 nM | – | –
30 | COc1ccc(C2=NN(C3CCN(C(=O)CN4C(=O)CC(C)C4=O)CC3)C(=O)[C@@H]3CC=CC[C@H]23)cc1OC (stereo not given in full) | 75.9 nM | 1.82 µM | 64.6 µM | 0.17 nM | – | –
31 | COc1ccc(-c2n[nH]c(=O)n3ccnc23)cc1OC | > 31600 nM | 64.6 µM | 64.6 µM | – | – | –
32 | COc1ccc(C2=NN(C3CCN(C(=O)CN4C(=O)CC5(CCCCC5)CC4=O)CC3)C(=O)[C@@H]3CCCC[C@H]23)cc1OC | > 9770 nM | – | 8.51 µM | – | – | –
33 | COc1ccc(C2=NN(C3CCN(C(=O)CN4C(=O)CC(Cc5ccccc5)C4=O)CC3)C(=O)[C@@H]3CC=CC[C@H]23)cc1OC (stereo not given in full) | 97.7 nM | 64.6 µM | 64.6 µM | 0.316 nM | – | –
34 | CC1(C)CC(=O)N(CC(=O)N2CCC(N3N=C(c4ccc(OC(F)F)c(OC(F)F)c4)[C@H]4CC=CC[C@H]4C3=O)CC2)C(=O)C1 | 407 nM | 1 µM | 64.6 µM | 0.302 nM | – | –
35 | COc1ccc(-c2ccc(=O)n(C3CCN(c4nc(N)nc5sccc45)CC3)n2)cc1OC | > 3720 nM | 7.76 µM | 11.2 µM | – | – | –
